Reference: ChEMBL document CHEMBL5678802, “Small-molecule p21-activated kinase inhibitor PF-3758309 is a potent inhibitor of oncogenic signaling and tumor growth” (Proc Natl Acad Sci U S A, 2010)
Active and inactive are the calls of the source. The rule behind the calls is not given here.

How the values were obtained:
[1] = tested on: SK-MES-1; experiment: Antiproliferative activity against human SK-MES-1 cells assessed as inhibition of cell proliferation incubated for 3 days by CellTiter-Glo Luminescent Cell Viability Assay; format: functional, cell-based; settings: SK-MES-1, 72 h
In short: (§1)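 Cells of each line were plated in 384-well plates on day 1 and exposed to compound from day 2 for 3 days. On day 5 all medium was aspirated. Viable cell number was read by CellTiter-Glo luminescence, which quantifies cellular ATP.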

[2] = tested on: DAN-G; experiment: Antiproliferative activity against human DAN-G cells assessed as inhibition of cell proliferation incubated for 3 days by CellTiter-Glo Luminescent Cell Viability Assay; format: functional, cell-based; settings: 72 h
In short: (§2)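 Cancer cell lines seeded in 384-well plates on day 1; compound added on day 2 and left for 3 days. On day 5 all medium was aspirated, and viable cells were quantified by CellTiter-Glo luminescence, which measures cellular ATP. Dose-dependent effects on proliferation were determined.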

[3] = tested on: HCT-116; experiment: Antitumor activity against human HCT-116 cells xenografted in nude mouse assessed as tumor growth inhibition at 3.3 mg/kg administered via pump for 9 days relative to control; format: functional; settings: HCT-116, 216 h, time 9 day, read-out: TGI
[4] = tested on: T84; experiment: Antiproliferative activity against human T84 cells assessed as inhibition of cell proliferation incubated for 3 days by CellTiter-Glo Luminescent Cell Viability Assay; format: functional, cell-based; settings: T84, 72 h; in short: as §1
[5] = tested on: HCT-116; experiment: Antitumor activity against human HCT-116 cells xenografted in nude mouse assessed as reduction in total Myc level at 15 to 150 mg/kg/day administered via pump for 18 hrs by Reverse-Phase protein array analysis; format: functional, organism-based; settings: dose 15-150 mg/kg/day
[6] = molecular target: Ribosomal protein S6 kinase alpha-3 (Homo sapiens, UniProt P51812); experiment: Inhibition of human RSK2 in presence of ATP
Chain of Ribosomal protein S6 kinase alpha-3 (P51812 whole entry): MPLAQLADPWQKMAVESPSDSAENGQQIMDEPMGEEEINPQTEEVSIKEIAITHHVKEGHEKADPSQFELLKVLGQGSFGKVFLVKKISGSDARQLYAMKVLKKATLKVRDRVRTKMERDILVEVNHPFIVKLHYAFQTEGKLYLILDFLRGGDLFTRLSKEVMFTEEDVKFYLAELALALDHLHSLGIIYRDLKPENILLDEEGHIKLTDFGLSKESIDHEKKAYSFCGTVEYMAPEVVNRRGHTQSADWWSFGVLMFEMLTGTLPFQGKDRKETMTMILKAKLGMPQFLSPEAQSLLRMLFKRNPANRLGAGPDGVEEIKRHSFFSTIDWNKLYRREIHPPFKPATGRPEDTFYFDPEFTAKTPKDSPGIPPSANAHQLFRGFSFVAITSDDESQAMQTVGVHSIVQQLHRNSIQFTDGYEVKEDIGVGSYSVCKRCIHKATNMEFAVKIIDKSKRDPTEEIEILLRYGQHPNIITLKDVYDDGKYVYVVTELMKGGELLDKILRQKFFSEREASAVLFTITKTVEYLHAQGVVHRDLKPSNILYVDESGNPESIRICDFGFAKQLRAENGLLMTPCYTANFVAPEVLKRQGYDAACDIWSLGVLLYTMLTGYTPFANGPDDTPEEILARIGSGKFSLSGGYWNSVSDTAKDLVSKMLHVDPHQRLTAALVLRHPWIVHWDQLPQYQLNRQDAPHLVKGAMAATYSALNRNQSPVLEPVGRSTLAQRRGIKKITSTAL

[7] = tested on: NCI-H82; experiment: Antiproliferative activity against human NCI-H82 cells assessed as inhibition of cell proliferation incubated for 3 days by CellTiter-Glo Luminescent Cell Viability Assay; format: functional, cell-based; settings: NCI-H82, 72 h; in short: as §1
[8] = tested on: NCI-H1838; experiment: Inhibition of anchorage independent cell growth in human NCI-H1838 cells incubated for 6 days by Alamar blue reagent based fluorescence plate reader analysis; format: functional; settings: NCI-H1838, 144 h
[9] = tested on: SK-BR-3; experiment: Antiproliferative activity against human SK-BR-3 cells assessed as inhibition of cell proliferation incubated for 3 days by CellTiter-Glo Luminescent Cell Viability Assay; format: functional, cell-based; settings: SK-BR-3, 72 h; in short: as §1
[10] = tested on: NCI-H1581; experiment: Antiproliferative activity against human NCI-H1581 cells assessed as inhibition of cell proliferation incubated for 3 days by CellTiter-Glo Luminescent Cell Viability Assay; format: functional, cell-based; settings: NCI-H1581, 72 h; in short: as §2
[11] = tested on: NCI-H358; experiment: Antiproliferative activity against human NCI-H358 cells assessed as inhibition of cell proliferation incubated for 3 days by CellTiter-Glo Luminescent Cell Viability Assay; format: functional, cell-based; settings: NCI-H358, 72 h; in short: as §1
[12] = tested on: MCF7; experiment: Antiproliferative activity against human MCF7 cells assessed as inhibition of cell proliferation incubated for 3 days by CellTiter-Glo Luminescent Cell Viability Assay; format: functional, cell-based; settings: MCF7, 72 h; in short: as §2
[13] = molecular target: T1, Ribosomal protein S6 kinase alpha-2 (Homo sapiens, UniProt Q15349); experiment: Inhibition of human RSK3 assessed as inhibition constant in presence of ATP
T1 sequence (Q15349 whole entry): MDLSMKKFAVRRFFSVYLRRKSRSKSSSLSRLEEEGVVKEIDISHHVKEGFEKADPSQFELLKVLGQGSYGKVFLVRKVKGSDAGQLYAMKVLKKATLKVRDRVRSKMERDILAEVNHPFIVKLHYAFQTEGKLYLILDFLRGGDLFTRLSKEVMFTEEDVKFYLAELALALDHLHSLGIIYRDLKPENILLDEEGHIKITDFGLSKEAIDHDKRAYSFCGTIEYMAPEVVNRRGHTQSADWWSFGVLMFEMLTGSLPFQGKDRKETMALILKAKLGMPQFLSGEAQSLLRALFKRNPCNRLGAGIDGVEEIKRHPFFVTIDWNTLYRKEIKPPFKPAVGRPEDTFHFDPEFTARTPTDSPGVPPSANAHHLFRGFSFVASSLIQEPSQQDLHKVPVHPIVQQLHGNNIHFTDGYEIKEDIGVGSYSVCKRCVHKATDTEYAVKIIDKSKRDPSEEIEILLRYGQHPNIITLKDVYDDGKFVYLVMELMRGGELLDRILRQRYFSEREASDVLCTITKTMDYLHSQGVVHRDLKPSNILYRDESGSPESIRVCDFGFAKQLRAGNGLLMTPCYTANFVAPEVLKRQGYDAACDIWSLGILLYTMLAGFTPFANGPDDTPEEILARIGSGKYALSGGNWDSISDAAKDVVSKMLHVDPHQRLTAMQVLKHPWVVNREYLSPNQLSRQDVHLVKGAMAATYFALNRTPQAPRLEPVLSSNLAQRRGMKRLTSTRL

[14] = molecular target: Protein kinase C gamma type (Homo sapiens, UniProt P05129); experiment: Inhibition of human PKCgamma in presence of ATP
[15] = tested on: HCT-116; experiment: Antitumor activity against human HCT-116 cells xenografted in nude mouse assessed as reduction in Src phosphorylation at Y416 residue at 15 to 150 mg/kg/day administered via pump for 18 hrs by Reverse-Phase protein array analysis; format: functional, organism-based; settings: dose 15-150 mg/kg/day
[16] = molecular target: T1, Ribosomal protein S6 kinase alpha-2; experiment: Inhibition of human RSK3 in presence of ATP by cellular assay
[17] = molecular target: Serine/threonine-protein kinase PAK 4 (Homo sapiens, UniProt O96013); settings: dose 50.0 µM
Chain of Serine/threonine-protein kinase PAK 4 (O96013 whole entry, looked up): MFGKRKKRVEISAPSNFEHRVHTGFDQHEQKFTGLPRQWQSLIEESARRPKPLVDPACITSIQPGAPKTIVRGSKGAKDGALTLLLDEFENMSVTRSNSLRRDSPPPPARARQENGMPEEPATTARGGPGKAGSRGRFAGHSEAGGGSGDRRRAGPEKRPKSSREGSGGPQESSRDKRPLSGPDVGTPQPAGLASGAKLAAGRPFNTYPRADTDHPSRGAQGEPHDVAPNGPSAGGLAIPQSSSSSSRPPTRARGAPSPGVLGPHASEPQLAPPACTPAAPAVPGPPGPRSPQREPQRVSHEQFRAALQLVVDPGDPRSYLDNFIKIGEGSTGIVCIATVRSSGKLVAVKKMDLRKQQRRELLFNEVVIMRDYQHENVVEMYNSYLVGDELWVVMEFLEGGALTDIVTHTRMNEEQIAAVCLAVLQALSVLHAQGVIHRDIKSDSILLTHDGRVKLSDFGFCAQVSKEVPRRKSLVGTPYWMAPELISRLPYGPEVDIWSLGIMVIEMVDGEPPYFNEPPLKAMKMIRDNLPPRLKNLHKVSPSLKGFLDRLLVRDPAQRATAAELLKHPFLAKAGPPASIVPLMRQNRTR

[18] = tested on: HCT-116; experiment: Antitumor activity against human HCT-116 cells xenografted in nude mouse assessed as inhibition of [3H]FLT uptake at 25 mg/kg, po administered once a day for 1 day and measured after 2 hrs post [3H]FLT administration by scintillation counter analysis relative to control; format: functional; settings: HCT-116, 24 h
In short: (§3)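 HCT116 xenograft mice (tumors 300–350 mm3, n = 5 per group) received oral vehicle or compound, with harvests on days 2, 3 and 6. Isoflurane-anesthetized mice were given [3H]FLT (15 nCi/g, i.p.) 2 h before killing. Tumor and liver were weighed, solubilized and scintillation-counted. SUV = C/(ID/W), and uptake is reported as the tumor-to-liver SUV ratio.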

[19] = tested on: HCT-116; experiment: Antitumor activity against human HCT-116 cells xenografted in nude mouse assessed as inhibition of [3H]FLT uptake at 15 mg/kg, po administered twice a day for 6 days and measured after 2 hrs post [3H]FLT administration by scintillation counter analysis relative to control; format: functional; settings: HCT-116, 144 h, time 6 day; in short: as §3
[20] = molecular target: T2, cGMP-dependent protein kinase 1 (Homo sapiens, UniProt Q13976); experiment: Inhibition of human PRKG1 in presence of ATP by cellular assay
T2 sequence (Q13976 whole entry): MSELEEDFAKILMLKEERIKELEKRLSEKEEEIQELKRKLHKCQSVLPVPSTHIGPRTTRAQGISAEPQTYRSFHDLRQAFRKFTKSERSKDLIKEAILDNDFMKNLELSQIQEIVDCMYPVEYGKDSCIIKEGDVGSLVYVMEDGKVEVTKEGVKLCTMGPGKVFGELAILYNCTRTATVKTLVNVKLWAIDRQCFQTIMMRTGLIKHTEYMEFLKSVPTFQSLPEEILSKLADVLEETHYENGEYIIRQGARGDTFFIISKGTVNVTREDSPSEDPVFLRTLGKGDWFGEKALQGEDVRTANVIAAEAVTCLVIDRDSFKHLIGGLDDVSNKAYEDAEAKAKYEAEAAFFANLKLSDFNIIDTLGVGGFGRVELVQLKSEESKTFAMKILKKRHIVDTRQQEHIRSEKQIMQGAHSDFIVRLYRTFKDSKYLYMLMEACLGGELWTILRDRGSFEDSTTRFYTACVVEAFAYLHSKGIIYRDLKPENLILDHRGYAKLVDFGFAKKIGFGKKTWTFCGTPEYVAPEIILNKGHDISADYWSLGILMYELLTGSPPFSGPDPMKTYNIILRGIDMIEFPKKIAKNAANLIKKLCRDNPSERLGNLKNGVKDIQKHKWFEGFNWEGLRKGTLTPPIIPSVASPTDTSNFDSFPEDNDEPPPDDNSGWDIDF

[21] = tested on: NCI-H226; experiment: Antiproliferative activity against human NCI-H226 cells assessed as inhibition of cell proliferation incubated for 3 days by CellTiter-Glo Luminescent Cell Viability Assay; format: functional, cell-based; settings: NCI-H226, 72 h; in short: as §1
[22] = molecular target: Protein kinase C theta type (Homo sapiens, UniProt Q04759); experiment: Inhibition of human PKCtheta in presence of ATP
Chain of Protein kinase C theta type (Q04759 whole entry): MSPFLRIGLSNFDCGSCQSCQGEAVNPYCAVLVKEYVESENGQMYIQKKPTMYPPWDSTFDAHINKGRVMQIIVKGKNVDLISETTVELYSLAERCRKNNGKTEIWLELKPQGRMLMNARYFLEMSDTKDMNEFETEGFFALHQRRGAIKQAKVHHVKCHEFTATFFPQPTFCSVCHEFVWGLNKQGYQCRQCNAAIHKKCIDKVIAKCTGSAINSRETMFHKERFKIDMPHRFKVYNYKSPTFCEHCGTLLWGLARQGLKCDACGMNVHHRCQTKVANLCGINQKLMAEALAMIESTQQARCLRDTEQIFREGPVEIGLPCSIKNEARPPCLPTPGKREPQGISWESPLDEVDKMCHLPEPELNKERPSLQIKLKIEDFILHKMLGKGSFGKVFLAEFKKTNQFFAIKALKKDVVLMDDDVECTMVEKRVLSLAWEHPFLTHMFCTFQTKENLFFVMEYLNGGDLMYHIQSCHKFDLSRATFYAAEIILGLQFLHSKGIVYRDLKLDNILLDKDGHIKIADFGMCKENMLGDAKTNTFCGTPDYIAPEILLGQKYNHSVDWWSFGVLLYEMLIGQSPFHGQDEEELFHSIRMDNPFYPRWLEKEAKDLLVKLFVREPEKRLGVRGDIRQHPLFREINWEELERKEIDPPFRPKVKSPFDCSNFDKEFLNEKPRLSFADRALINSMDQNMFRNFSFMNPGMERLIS

[23] = tested on: NCI-H526; experiment: Antiproliferative activity against human NCI-H526 cells assessed as inhibition of cell proliferation incubated for 3 days by CellTiter-Glo Luminescent Cell Viability Assay; format: functional, cell-based; settings: NCI-H526, 72 h; in short: as §1

## Cc1nc(Nc2n[nH]c3c2CN(C(=O)N[C@H](CN(C)C)c2ccccc2)C3(C)C)c2sccc2n1 [PF-03758309]
[1]
  IC50: 3.2 nM
[2]
  IC50: 518 nM
[3]
  inhibition in vivo at 3.3 mg/kg: 114%
[4]
  IC50: 89 nM
[5]
  Activity: Active
[6]
  IC50: 2 nM
[7]
  IC50: 2.1 nM
[8]
  IC50: 9.59 nM
[9]
  IC50: 132 nM
[10]
  IC50: 0.6 nM
[11]
  IC50: 11 nM
[12]
  IC50: 44.6 nM
[13]
  Ki: 11 nM
[14]
  IC50: 59.2 nM
[15]
  Activity: Active
[16]
  IC50: 1960 nM
[17]
  TdeltaS: 6.7 kcal/mol
[18]
  inhibition in vivo at 25 mg/kg: 33.8%
[19]
  inhibition in vivo at 15 mg/kg: 32.5%
[20]
  IC50: 3370 nM
[21]
  IC50: 9.3 nM
[22]
  IC50: 28 nM
[23]
  IC50: 1.4 nM
